# From ChEMBL document CHEMBL1926550, “Synthesis and antibacterial activity of naphthyridone derivatives containing mono/difluoro-methyloxime pyrrolidine scaffolds” (2012)
# Columns and labels:
# Format in all cases: functional
# Escherichia coli [1] = test: Antibacterial activity against Escherichia coli 09-2 after 18 hrs by two fold serial dilution method; settings: 09-2, 18 h
# How it was run: (§1)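 Agar two-fold serial dilution in melted Mueller-Hinton agar, final concentrations 128 down to 0.008 μg/mL. Plates inoculated with 10⁴ cfu and incubated at 35 °C for 18 h. MIC taken as the lowest concentration giving no visible growth on the plate.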
# Escherichia coli [2] = test: Antibacterial activity against Escherichia coli 09-3 after 18 hrs by two fold serial dilution method; settings: 09-3, 18 h; how it was run: as §1
# Staphylococcus aureus [3] = test: Antibacterial activity against methicillin-resistant Staphylococcus aureus 10-3 after 18 hrs by two fold serial dilution method; settings: 10-3, 18 h
# How it was run: (§2)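 Agar two-fold serial dilution in melted Mueller-Hinton agar, 128 to 0.008 μg/mL. Plates inoculated with 10⁴ cfu, incubated 35 °C for 18 h. MIC taken as lowest concentration giving no visible growth on the plate.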
# [4] = test system: Staphylococcus epidermidis; test: Antibacterial activity against methicillin-sensitive Staphylococcus epidermidis 10-2 after 18 hrs by two fold serial dilution method; settings: 10-2, 18 h; how it was run: as §1
# Enterococcus faecium [5] = test: Antibacterial activity against Enterococcus faecium 09-6 after 18 hrs by two fold serial dilution method; settings: 09-6, 18 h; how it was run: as §1
# Staphylococcus aureus [6] = test: Ratio of moxifloxacin MIC to compound MIC for methicillin-resistant Staphylococcus aureus 10-2
# Pseudomonas aeruginosa [7] = test: Antibacterial activity against Pseudomonas aeruginosa 10-3 after 18 hrs by two fold serial dilution method; settings: 10-3, 18 h; how it was run: as §1
# Enterococcus faecium [8] = test: Antibacterial activity against Enterococcus faecium 09-4 after 18 hrs by two fold serial dilution method; settings: 09-4, 18 h; how it was run: as §1
# Pseudomonas aeruginosa [9] = test: Antibacterial activity against Pseudomonas aeruginosa 10-2 after 18 hrs by two fold serial dilution method; settings: 10-2, 18 h; how it was run: as §1
# Enterococcus faecium [10] = test: Antibacterial activity against Enterococcus faecium 09-5 after 18 hrs by two fold serial dilution method; settings: 09-5, 18 h; how it was run: as §1
# Klebsiella pneumoniae [11] = test: Antibacterial activity against Klebsiella pneumoniae 09-2 after 18 hrs by two fold serial dilution method; settings: 09-2, 18 h; how it was run: as §1
# Escherichia coli [12] = test: Antibacterial activity against Escherichia coli 09-1 after 18 hrs by two fold serial dilution method; settings: 09-1, 18 h; how it was run: as §1
# Enterococcus faecalis [13] = test: Antibacterial activity against Enterococcus faecalis 09-1 after 18 hrs by two fold serial dilution method; settings: 09-1, 18 h; how it was run: as §1
# Klebsiella pneumoniae [14] = test: Antibacterial activity against Klebsiella pneumoniae 10-3 after 18 hrs by two fold serial dilution method; settings: 10-3, 18 h; how it was run: as §1
# Enterococcus faecium [15] = test: Antibacterial activity against Enterococcus faecium 09-1 after 18 hrs by two fold serial dilution method; settings: 09-1, 18 h; how it was run: as §1
# Staphylococcus aureus [16] = test: Antibacterial activity against methicillin-resistant Staphylococcus aureus 10-4 after 18 hrs by two fold serial dilution method; settings: 10-4, 18 h; how it was run: as §2
# Staphylococcus aureus [17] = test: Antibacterial activity against methicillin-resistant Staphylococcus aureus 10-1 after 18 hrs by two fold serial dilution method; settings: 10-1, 18 h; how it was run: as §2
# Enterococcus faecalis [18] = test: Antibacterial activity against Enterococcus faecalis 09-2 after 18 hrs by two fold serial dilution method; settings: 09-2, 18 h; how it was run: as §1
# Staphylococcus aureus [19] = test: Ratio of gemifloxacin MIC to compound MIC for methicillin-resistant Staphylococcus aureus 10-2
# Pseudomonas aeruginosa [20] = test: Antibacterial activity against Pseudomonas aeruginosa 10-1 after 18 hrs by two fold serial dilution method; settings: 10-1, 18 h; how it was run: as §1
# Staphylococcus aureus [21] = test: Antibacterial activity against methicillin-sensitive Staphylococcus aureus 10-2 after 18 hrs by two fold serial dilution method; settings: 10-2, 18 h; how it was run: as §1
# Enterococcus faecalis [22] = test: Ratio of moxifloxacin MIC to compound MIC for Enterococcus faecalis 09-2
# Escherichia coli [23] = test: Antibacterial activity against Escherichia coli 10-2 after 18 hrs by two fold serial dilution method; settings: 10-2, 18 h; how it was run: as §1
# Staphylococcus aureus [24] = test: Antibacterial activity against Staphylococcus aureus ATCC 25923 after 18 hrs by two fold serial dilution method; settings: ATCC 25923, 18 h; how it was run: as §1
# Enterococcus faecium [25] = test: Antibacterial activity against Enterococcus faecium 09-3 after 18 hrs by two fold serial dilution method; settings: 09-3, 18 h; how it was run: as §1
# Streptococcus pneumoniae = test: Antibacterial activity against Streptococcus pneumoniae 10-1 after 18 hrs by two fold serial dilution method; settings: 10-1, 18 h; how it was run: as §1
# Staphylococcus aureus [26] = test: Antibacterial activity against methicillin-resistant Staphylococcus aureus 10-2 after 18 hrs by two fold serial dilution method; settings: 10-2, 18 h; how it was run: as §2
# Staphylococcus aureus [27] = test: Antibacterial activity against methicillin-sensitive Staphylococcus aureus 10-1 after 18 hrs by two fold serial dilution method; settings: 10-1, 18 h; how it was run: as §1
# Staphylococcus aureus [28] = test: Antibacterial activity against methicillin-sensitive Staphylococcus aureus 10-5 after 18 hrs by two fold serial dilution method; settings: 10-5, 18 h; how it was run: as §1
# Klebsiella pneumoniae [29] = test: Antibacterial activity against Klebsiella pneumoniae 10-1 after 18 hrs by two fold serial dilution method; settings: 10-1, 18 h; how it was run: as §1
# Staphylococcus aureus [30] = test: Antibacterial activity against methicillin-sensitive Staphylococcus aureus 10-6 after 18 hrs by two fold serial dilution method; settings: 10-6, 18 h; how it was run: as §1
# Enterococcus faecalis [31] = test: Ratio of ciprofloxacin MIC to compound MIC for Enterococcus faecalis 09-2
# [32] = test system: Staphylococcus epidermidis; test: Antibacterial activity against methicillin-resistant Staphylococcus epidermidis 10-1 after 18 hrs by two fold serial dilution method; settings: 10-1, 18 h; how it was run: as §2
# Escherichia coli [33] = test: Antibacterial activity against Escherichia coli 10-1 after 18 hrs by two fold serial dilution method; settings: 10-1, 18 h; how it was run: as §1
# Enterococcus faecalis [34] = test: Ratio of gemifloxacin MIC to compound MIC for Enterococcus faecalis 09-2
# Enterococcus faecium [35] = test: Antibacterial activity against Enterococcus faecium 09-2 after 18 hrs by two fold serial dilution method; settings: 09-2, 18 h; how it was run: as §1
# Escherichia coli [36] = test: Antibacterial activity against Escherichia coli 10-3 after 18 hrs by two fold serial dilution method; settings: 10-3, 18 h; how it was run: as §1
# Staphylococcus aureus [37] = test: Antibacterial activity against methicillin-sensitive Staphylococcus aureus 10-4 after 18 hrs by two fold serial dilution method; settings: 10-4, 18 h; how it was run: as §1
# Pseudomonas aeruginosa [38] = test: Antibacterial activity against Pseudomonas aeruginosa ATCC 27853 after 18 hrs by two fold serial dilution method; settings: ATCC 27853, 18 h; how it was run: as §1
# [39] = test system: Staphylococcus epidermidis; test: Antibacterial activity against methicillin-sensitive Staphylococcus epidermidis 10-1 after 18 hrs by two fold serial dilution method; settings: 10-1, 18 h; how it was run: as §1
# Staphylococcus aureus [40] = test: Antibacterial activity against methicillin-sensitive Staphylococcus aureus 10-3 after 18 hrs by two fold serial dilution method; settings: 10-3, 18 h; how it was run: as §1
# Escherichia coli [41] = test: Antibacterial activity against Escherichia coli ATCC 25922 after 18 hrs by two fold serial dilution method; settings: ATCC 25922, 18 h; how it was run: as §1
# Staphylococcus aureus [42] = test: Ratio of ciprofloxacin MIC to compound MIC for methicillin-resistant Staphylococcus aureus 10-2
# [43] = test system: Staphylococcus epidermidis; test: Antibacterial activity against methicillin-resistant Staphylococcus epidermidis 10-2 after 18 hrs by two fold serial dilution method; settings: 10-2, 18 h; how it was run: as §2
# Pseudomonas aeruginosa [44] = test: Antibacterial activity against Pseudomonas aeruginosa 10-1 infected KM mouse systemic infection model assessed as decrease in mouse mortality administered orally twice after 1 and 4 hrs post infection measured up to 7 days; settings: 10-1, po
# How it was run: (§3)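 Strains grown on MH agar at 35 °C for 18 h, suspended in gastric mucin. Male KM mice (19–21 g), groups of 10, infected intraperitoneally with 0.5 mL at 5–10× MLD. Four oral dose levels per drug at 1 and 4 h post infection. Mortality followed 7 days; ED50 with 95% confidence limits by Bliss method.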
# Klebsiella pneumoniae [45] = test: Antibacterial activity against Klebsiella pneumoniae 10-3 infected KM mouse systemic infection model assessed as decrease in mouse mortality administered orally twice after 1 and 4 hrs post infection measured up to 7 days; settings: 10-3, po; how it was run: as §3
# [46] = test system: Staphylococcus epidermidis; test: Antibacterial activity against methicillin-resistant Staphylococcus epidermidis 10-4 infected KM mouse systemic infection model assessed as decrease in mouse mortality administered orally twice after 1 and 4 hrs post infection measured up to 7 days; settings: 10-4, po; how it was run: as §3
# [47] = test system: Staphylococcus epidermidis; test: Antibacterial activity against methicillin-resistant Staphylococcus epidermidis 10-4 after 18 hrs by two fold serial dilution method; settings: 10-4, 18 h; how it was run: as §2
# Escherichia coli [48] = test: Antibacterial activity against Escherichia coli 10-2 infected KM mouse systemic infection model assessed as decrease in mouse mortality administered orally twice after 1 and 4 hrs post infection measured up to 7 days; settings: 10-2, po; how it was run: as §3
# Staphylococcus aureus [49] = test: Antibacterial activity against methicillin-resistant Staphylococcus aureus 10-2 infected KM mouse systemic infection model assessed as decrease in mouse mortality administered orally twice after 1 and 4 hrs post infection measured up to 7 days; settings: 10-2, po; how it was run: as §3
smiles,measurement,setting,value
CC1(CN)CN(c2nc3c(cc2F)c(=O)c(C(=O)O)cn3C2CC2)C/C1=N\OCF (racemic),MIC,Escherichia coli [1],> 128 µg/mL
same,MIC,Escherichia coli [2],32 µg/mL
same,MIC,Staphylococcus aureus [3],4 µg/mL
same,MIC,[4],64 µg/mL
same,MIC,Enterococcus faecium [5],0.06 µg/mL
same,Ratio,Staphylococcus aureus [6],32
same,MIC,Pseudomonas aeruginosa [7],4 µg/mL
same,MIC,Enterococcus faecium [8],0.06 µg/mL
same,MIC,Pseudomonas aeruginosa [9],16 µg/mL
same,MIC,Enterococcus faecium [10],16 µg/mL
same,MIC,Klebsiella pneumoniae [11],128 µg/mL
same,MIC,Escherichia coli [12],64 µg/mL
same,MIC,Enterococcus faecalis [13],4 µg/mL
same,MIC,Klebsiella pneumoniae [14],0.125 µg/mL
same,MIC,Enterococcus faecium [15],16 µg/mL
same,MIC,Staphylococcus aureus [16],4 µg/mL
same,MIC,Staphylococcus aureus [17],4 µg/mL
same,MIC,Enterococcus faecalis [18],1 µg/mL
same,Ratio,Staphylococcus aureus [19],2
same,MIC,Pseudomonas aeruginosa [20],0.008 µg/mL
same,MIC,Staphylococcus aureus [21],1 µg/mL
same,Ratio,Enterococcus faecalis [22],16
same,MIC,Escherichia coli [23],0.125 µg/mL
same,MIC,Staphylococcus aureus [24],8 ng/mL
same,MIC,Enterococcus faecium [25],8 µg/mL
same,MIC,Streptococcus pneumoniae,0.5 µg/mL
same,MIC,Staphylococcus aureus [26],0.25 µg/mL
same,MIC,Staphylococcus aureus [27],0.06 µg/mL
same,MIC,Staphylococcus aureus [28],0.03 µg/mL
same,MIC,Klebsiella pneumoniae [29],0.015 µg/mL
same,MIC,Staphylococcus aureus [30],0.125 µg/mL
same,Ratio,Enterococcus faecalis [31],64
same,MIC,[32],1 µg/mL
same,MIC,Escherichia coli [33],64 µg/mL
same,Ratio,Enterococcus faecalis [34],4
same,MIC,Enterococcus faecium [35],16 µg/mL
same,MIC,Escherichia coli [36],32 µg/mL
same,MIC,Staphylococcus aureus [37],0.06 µg/mL
same,MIC,Pseudomonas aeruginosa [38],0.125 µg/mL
same,MIC,[39],8 µg/mL
same,MIC,Staphylococcus aureus [40],0.25 µg/mL
same,MIC,Escherichia coli [41],8 ng/mL
same,Ratio,Staphylococcus aureus [42],64
same,MIC,[43],0.5 µg/mL
CO/N=C1\CN(c2nc3c(cc2F)c(=O)c(C(=O)O)cn3C2CC2)CC1CN (stereo not drawn) [GEMIFLOXACIN],MIC,Escherichia coli [1],32 µg/mL
same,MIC,Escherichia coli [2],16 µg/mL
same,MIC,Staphylococcus aureus [3],16 µg/mL
same,MIC,[4],16 µg/mL
same,ED50,Pseudomonas aeruginosa [44],129 mg/kg
same,MIC,Enterococcus faecium [5],0.03 µg/mL
same,MIC,Pseudomonas aeruginosa [7],2 µg/mL
same,MIC,Enterococcus faecium [8],0.03 µg/mL
same,MIC,Pseudomonas aeruginosa [9],16 µg/mL
same,MIC,Enterococcus faecium [10],16 µg/mL
same,MIC,Klebsiella pneumoniae [11],16 µg/mL
same,MIC,Escherichia coli [12],16 µg/mL
same,MIC,Enterococcus faecalis [13],2 µg/mL
same,MIC,Klebsiella pneumoniae [14],0.5 µg/mL
same,MIC,Enterococcus faecium [15],16 µg/mL
same,MIC,Staphylococcus aureus [16],16 µg/mL
same,MIC,Staphylococcus aureus [17],16 µg/mL
same,MIC,Enterococcus faecalis [18],4 µg/mL
same,ED50,Klebsiella pneumoniae [45],108 mg/kg
same,MIC,Pseudomonas aeruginosa [20],0.25 µg/mL
same,ED50,[46],24 mg/kg
same,MIC,Staphylococcus aureus [21],2 µg/mL
same,MIC,Escherichia coli [23],0.25 µg/mL
same,MIC,Staphylococcus aureus [24],8 ng/mL
same,MIC,Enterococcus faecium [25],4 µg/mL
same,MIC,Streptococcus pneumoniae,0.015 µg/mL
same,MIC,Staphylococcus aureus [26],0.5 µg/mL
same,MIC,Staphylococcus aureus [27],0.008 µg/mL
same,MIC,Staphylococcus aureus [28],0.5 µg/mL
same,MIC,Klebsiella pneumoniae [29],0.015 µg/mL
same,MIC,Staphylococcus aureus [30],0.008 µg/mL
same,MIC,[47],4 µg/mL
same,ED50,Escherichia coli [48],6.86 mg/kg
same,MIC,[32],0.25 µg/mL
same,MIC,Escherichia coli [33],16 µg/mL
same,MIC,Enterococcus faecium [35],16 µg/mL
same,MIC,Escherichia coli [36],4 µg/mL
same,MIC,Staphylococcus aureus [37],0.015 µg/mL
same,MIC,Pseudomonas aeruginosa [38],0.5 µg/mL
same,ED50,Staphylococcus aureus [49],14.9 mg/kg
same,MIC,[39],2 µg/mL
same,MIC,Staphylococcus aureus [40],0.06 µg/mL
same,MIC,Escherichia coli [41],8 ng/mL
same,MIC,[43],0.5 µg/mL
